GSK3beta inhib: human GSK3beta kinase inhibitors, primary screen, biochemical, cell-free homogeneous, HTS; AID 2097, 2009; activity score (negative = inhibition), % at 10 µM; GST-GSK3beta kinase, ADP-Glo luminescence, 60 min; hits give low values; hit rate 0.038% among 300,000; Glycogen synthase kinase-3 beta (Homo sapiens), P49841;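 active = more than half of replicate wells score below -50%, meaning over 50% inhibition versus plate controls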
Target sequence (P49841 whole entry, looked up): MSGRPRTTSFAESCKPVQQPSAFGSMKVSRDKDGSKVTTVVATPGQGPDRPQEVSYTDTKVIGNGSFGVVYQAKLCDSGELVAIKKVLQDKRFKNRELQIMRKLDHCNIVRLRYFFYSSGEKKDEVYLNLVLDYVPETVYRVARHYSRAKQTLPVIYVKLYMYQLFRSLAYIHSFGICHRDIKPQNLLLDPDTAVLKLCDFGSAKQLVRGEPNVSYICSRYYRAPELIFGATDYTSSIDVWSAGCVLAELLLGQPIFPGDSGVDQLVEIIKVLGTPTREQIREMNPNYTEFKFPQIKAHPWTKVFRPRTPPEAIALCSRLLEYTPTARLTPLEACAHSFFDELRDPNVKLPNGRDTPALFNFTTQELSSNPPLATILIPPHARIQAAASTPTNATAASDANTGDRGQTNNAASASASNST
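Test system: GST-tagged human GSK3beta kinase, cell-free; evaluation: activity score scaled between in-plate DMSO and GW8510 controls; measured by: ADP-Glo luminescence; incubation: 60 min reaction, RT; benchmarks: DMSO and 20 µM GW8510; reagent: peptide substrate plus 25 µM ATP (final); medium: Tris/MgCl2 kinase buffer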
GSK3A inh: blockers of GSK3A enzyme activity – biochemical, luminescence, cell-free homogeneous, HTS, primary screen; hit rate 0.1% among 320,000; AID 2650, 2010; Glycogen synthase kinase-3 alpha (Homo sapiens), P49840; GSK-3 alpha kinase, ADP-Glo luminescence, 60 min; inhibition, % at 10 µM;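 active = more than half of replicates show inhibition above 20%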;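 also: GST-tagged GSK-3 alpha with peptide substrate and 25 µM ATP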
Dyrk1A ADPGlo: rat Dyrk1A kinase inhibitors, primary screen, biochemical, single point, plate reader; inhibition, % at 12.5 µM; hit rate 0.43% among 310,000; ADP-Glo luminescence, NFATc1 peptide; in the data active = inhibition above about 50%
STK33 kinase inh: inhibitors of purified STK33 kinase, primary screen, biochemical, ADP-Glo luminescence, homogeneous, cell-free; inhibition, % at 10 µM; hit rate 0.073% among 320,000; MBP phosphorylation; Serine/threonine-protein kinase 33 (Homo sapiens), Q9BYT3; AID 2661, 2010;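 active = inhibition at or above 25%, using the most active replicate where run in duplicate; inactive = inhibition below 25%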
ADP-Glo artifact: ADP-Glo luciferase interference without Dyrk1A, dose response, artefact control for Dyrk1A inhibitor project, biochemical, luminescence, cherry-pick, set 02; ADP-Glo luciferase artifact assay, no Dyrk1A; shares compounds with Dyrk1A ADPGlo; AC50, µM (highest dose often 12 µM); 1,300 tested, under 10 active;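 active = fitted half-maximal dose AC50 no more than ten times the top valid tested dose, with luminescence dropping as dose rises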
Numbers stand for hits. Only a selection was taken, and hits are over-represented in it overall.

CN1CCc2cc3c(c4c2C1Cc1ccccc1-4)OCO3 (configuration not stated) was read as GSK3beta inhib inactive, GSK3A inh inactive, Dyrk1A ADPGlo 67, STK33 kinase inh inactive and ADP-Glo artifact inactive.
For COC(=O)C1=C(c2ccc(OC)c(OC)c2)C[C@@H]2CC[C@H]1N2C(=O)NCCOc1ccc(OC)cc1 the results were GSK3A inh inactive, Dyrk1A ADPGlo inactive and STK33 kinase inh inactive.
`COC(=O)C1=C(c2ccc3ccccc3c2)C[C@@H]2CC[C@H]1N2C(=O)NCCNC(C)=O` gave GSK3A inh inactive, Dyrk1A ADPGlo inactive and STK33 kinase inh inactive.
`COC(=O)C1=C(c2ccc(F)cc2OCc2ccccc2)C[C@@H]2CC[C@H]1N2C(=O)NCc1ccccc1` gave GSK3A inh inactive, Dyrk1A ADPGlo 52, STK33 kinase inh inactive and ADP-Glo artifact inactive.
For CC[C@]12CC[C@H](O)CC1=CCC1C2CC[C@]2(C)C(=O)CCC12 (some centres not stated) the results were GSK3A inh inactive and STK33 kinase inh inactive.
Screening CCCCn1c(O)c(C=NCCCn2ccnc2)c(=O)[nH]c1=O returned GSK3beta inhib inactive, GSK3A inh 68, Dyrk1A ADPGlo inactive and STK33 kinase inh inactive.
`CC12CCC(=O)C=C1CC(O)C1C2CCC2(C)C1CCC2(C)O` (configuration not stated) gave Dyrk1A ADPGlo inactive.
`CCN(CC)C(=O)c1ccc(NC(=O)CCCSc2ccccc2)cc1` gave GSK3beta inhib inactive, GSK3A inh inactive, Dyrk1A ADPGlo inactive and STK33 kinase inh inactive.
`c1ccc2c(c1)[nH]c1cnccc12` gave GSK3beta inhib inactive, GSK3A inh inactive, Dyrk1A ADPGlo 69, STK33 kinase inh inactive and ADP-Glo artifact inactive.
Screening CCN(CC)C(=O)c1ccc(NC(=O)Nc2ccccc2F)cc1 returned GSK3beta inhib inactive, GSK3A inh inactive, Dyrk1A ADPGlo inactive and STK33 kinase inh 28.
For CCc1cc2c(s1)NC(=O)CN=C2c1cccs1 the results were GSK3beta inhib inactive, GSK3A inh 76, Dyrk1A ADPGlo inactive and STK33 kinase inh inactive.
N#C/C(=C\c1ccc(O)cc1)C(=O)O was read as Dyrk1A ADPGlo 76 and ADP-Glo artifact inactive.
For O=c1c2ccccc2[nH]c(=S)n1-c1cccnc1 the results were GSK3beta inhib inactive, GSK3A inh inactive and STK33 kinase inh inactive.
For O=C(Cc1c[nH]c2ccccc12)NNCc1ccc(N(CCCl)CCCl)cc1 the results were Dyrk1A ADPGlo inactive.
`C=CC(=O)NCNC(=O)C=C` gave GSK3A inh inactive and STK33 kinase inh inactive.
`OC[C@H]1O[C@@H](n2cnc3cc(Cl)c(Cl)cc32)[C@H](O)[C@@H]1O` gave GSK3A inh inactive, Dyrk1A ADPGlo 74, STK33 kinase inh inactive and ADP-Glo artifact inactive.
`ClCCN1CCN(c2ccnc3cc(Cl)ccc23)CC1` gave GSK3beta inhib inactive, GSK3A inh 86, Dyrk1A ADPGlo inactive and STK33 kinase inh inactive.
`COc1cc2c(cc1O)C[C@H]1c3c(cc(O)c(OC)c3-2)CCN1C` gave GSK3A inh inactive, Dyrk1A ADPGlo 71, STK33 kinase inh inactive and ADP-Glo artifact inactive.
Screening Cc1nccc2c1[nH]c1ccccc12 returned GSK3beta inhib inactive, GSK3A inh inactive, Dyrk1A ADPGlo 76, STK33 kinase inh inactive and ADP-Glo artifact inactive.
`Oc1cc(O)cc(/C=C/c2ccc(O)cc2O)c1` gave GSK3A inh inactive and STK33 kinase inh 54.
N/C(=N\N=C/c1ccc(-c2ccc(O)c(C(=O)O)c2)o1)N[N+](=O)[O-] was read as GSK3beta inhib inactive, GSK3A inh inactive, Dyrk1A ADPGlo 83, STK33 kinase inh inactive and ADP-Glo artifact inactive.
For Cn1ncnc2c(=O)n(C)c(=O)nc1-2 the results were GSK3beta inhib inactive, GSK3A inh inactive, Dyrk1A ADPGlo 68 and STK33 kinase inh inactive.
`CC1=C2CCC3C(CCC4=CC(=O)CCC43C)C2CC1` (configuration not stated) gave Dyrk1A ADPGlo inactive.
Screening O=c1[nH]cnc2nc(-c3ccc(N(CCCl)CCCl)cc3)[nH]c12 returned Dyrk1A ADPGlo inactive.
CCc1nccc2c1[nH]c1ccccc12 was read as GSK3beta inhib inactive, GSK3A inh inactive, Dyrk1A ADPGlo 59, STK33 kinase inh inactive and ADP-Glo artifact inactive.
Screening CCCCn1c(O)c(C(C)=NCCCn2ccnc2)c(=O)[nH]c1=O returned GSK3beta inhib inactive, GSK3A inh 54, Dyrk1A ADPGlo inactive and STK33 kinase inh inactive.
CC(=O)C1C(N2CC2)CC2C3CCC4=CC(=O)CCC4(C)C3CCC21C (configuration not stated) was read as Dyrk1A ADPGlo inactive.
For COC(=O)C1=C(c2ccc(Cl)c(C(F)(F)F)c2)C[C@@H]2CC[C@H]1N2C(=O)NCCOc1ccc(OC)cc1 the results were GSK3A inh inactive, Dyrk1A ADPGlo 57, STK33 kinase inh inactive and ADP-Glo artifact inactive.
For NC(=O)CSc1nnc([C@@H](N)Cc2c[nH]c3ccccc23)o1 the results were GSK3beta inhib inactive, GSK3A inh 52, Dyrk1A ADPGlo inactive and STK33 kinase inh inactive.
CN1CCc2cc(O)cc3c2[C@H]1Cc1ccc(O)c(O)c1-3 was read as GSK3beta inhib inactive, GSK3A inh inactive, Dyrk1A ADPGlo inactive and STK33 kinase inh inactive.
For COc1cc2occc2c2oc(=O)ccc12 the results were GSK3beta inhib inactive, GSK3A inh inactive, Dyrk1A ADPGlo inactive and STK33 kinase inh inactive.
Screening COc1ccc2c(c1)/C(=C/c1cnc[nH]1)C(=O)N2 returned GSK3beta inhib -89, GSK3A inh 81, Dyrk1A ADPGlo 83, STK33 kinase inh 58 and ADP-Glo artifact inactive.
`O=C1Nc2ccccc2/C1=C/c1cnc[nH]1` gave GSK3beta inhib inactive, GSK3A inh 79, Dyrk1A ADPGlo inactive and STK33 kinase inh 37.
Screening O=C1Nc2ccccc2/C1=C/c1nc2ccccc2c(=O)n1-c1ccc(O)cc1 returned GSK3beta inhib inactive, GSK3A inh inactive, Dyrk1A ADPGlo inactive and STK33 kinase inh inactive.
`CCCCn1c(O)c(C(CC)=NCCCn2ccnc2)c(=O)[nH]c1=O` gave GSK3beta inhib inactive, GSK3A inh inactive and STK33 kinase inh inactive.
Screening O=C1CN=C(c2ccccc2)c2ccccc2N1 returned GSK3beta inhib inactive, GSK3A inh inactive, Dyrk1A ADPGlo inactive and STK33 kinase inh inactive.
Screening NC(=O)c1ccc(N)nc1 returned Dyrk1A ADPGlo inactive.
Cc1[nH]c2ccccc2c1/C=N/O was read as GSK3beta inhib inactive, GSK3A inh inactive, Dyrk1A ADPGlo inactive and STK33 kinase inh inactive.
CCC(Oc1cc(Cl)ccc1Cl)C(=O)N1CCC2(CC1)OCCO2 (configuration not stated) was read as GSK3beta inhib inactive, GSK3A inh inactive, Dyrk1A ADPGlo inactive and STK33 kinase inh inactive.
